The list is not random: actives were taken first. Their share in the collection is about 1.6%.
proCasp7 act: counter-screen: procaspase-7 (human) activation; activation, % at 8.5 µM; recombinant procaspase-7, Ac-DEVD-pNA absorbance 405 nm; D23A/D198A/D206A triple mutant, cannot self-cleave; scale: DMSO 0, 5 µM enzyme 100; 330,000 compounds, 0.093% hits;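 active = percent activation above the screen-wide mean plus 3 SD, cut at about 25% in these data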
Target sequence (P55210 whole entry D23A/D198A/D206A): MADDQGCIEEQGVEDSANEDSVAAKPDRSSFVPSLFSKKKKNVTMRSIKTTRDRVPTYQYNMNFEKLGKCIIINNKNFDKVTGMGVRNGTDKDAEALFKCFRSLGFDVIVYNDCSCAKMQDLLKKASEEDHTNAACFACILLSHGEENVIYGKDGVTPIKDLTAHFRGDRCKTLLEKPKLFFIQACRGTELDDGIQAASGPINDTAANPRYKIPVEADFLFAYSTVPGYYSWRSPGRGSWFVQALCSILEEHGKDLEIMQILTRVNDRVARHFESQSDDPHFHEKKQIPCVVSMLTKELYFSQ
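signal = Epi-absorbance of released pNA at 405 nm, two timepoints | assay system = Uncleavable procaspase-7 mutant enzyme | reagent = Ac-DEVD-pNA substrate, 400 µM as added | times = 1 h enzyme–compound preincubation and 2 h substrate reaction, both 25 °C | benchmarks = low DMSO alone, high DMSO plus 5 µM PC-7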
proCasp3 act: activators of human procaspase-3. P42574. recombinant procaspase-3 D3A, Ac-DEVD-pNA absorbance 405 nm. activation, % at 8.5 µM. 330,000 compounds, 0.11% hits;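 active = activation above the mean of all tested compounds plus 3 SD, cut at about 21% in these data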
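Test system: Procaspase-3 D3A mutant; medium: Zinc-free HEPES/NaCl buffer with 0.01% Triton X-100 at pH 7.4; reagent: DEVD-pNA substrate; doses: one concentration, 8.5 µM nominal, 0.8% DMSO; times: 1 h preincubation plus 2 h reaction at 25 °C; signal: Epi-absorbance at 405 nm of released p-nitroaniline, 0 and 120 min; replicates: singlicate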
Neddylation inh: cullin neddylation inhibition | P61081+Q13564 | TR-FRET cullin neddylation, biochemical | calls only at 25 µM | 360,000 compounds, 0.58% hits; in the data active = inhibition above about 36%
KLK7 zymogen act: activators of human kallikrein-7 zymogen; AID 652039; 370,000 compounds, 0.9% hits; purified proKLK7, EDANS-DABCYL substrate fluorescence; 100% is mature enzyme control, 0% vehicle; activation, % at 7 µM; P49862;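 active = activation above the mean of all tested compounds plus 3 SD, computed per campaign excluding outliers beyond control limits, cut at about 13% in these data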
proKLK7 act conf: proKLK7 activation, confirmation | shares compounds with KLK7 zymogen act | purified proKLK7, EDANS-DABCYL substrate fluorescence; scaled: vehicle 0, mature enzyme 100 | activation, % at 7 µM | 3,200 compounds, 68% hits | AID 686949;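 active = activation, as change over the incubation, above the mean of all tested compounds plus 3 SD, cut at about 13% in these data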
EDANS interfere: optically interferes with EDANS-DABCYL signal, flagging KLK7 hits; EDANS-DABCYL substrate fluorescence interference, no enzyme, 4 h; solvent 0%, active enzyme control 100%; shares compounds with KLK7 zymogen act; activation, % at 7 µM; 3,200 compounds, 80% hits;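 active = activation above the all-compound mean plus 3 SD, ignoring values outside control-based bounds, cut at about 4.8% in these data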;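 note: value is the 4 h activation minus the activation read at time zero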
Of the large screens only hits and unclear results are named; the others gave an inactive call (follow-up assays come after a bar, where shown).

COc1cc2c(cc1OC)C(COc1ccc(F)cc1)NCC2 (stereo not given)	none
COc1cccc(C2NC(=O)c3ccccc3O2)c1OC (stereo not given)	none
COc1ccc(-c2noc(C3CCCN(C(=O)NC4CCC(C)CC4)C3)n2)cc1 (stereo not given)	none (no result: proCasp7 act, proCasp3 act, Neddylation inh)
O=C1NC(c2cccc(OCc3ccccc3)c2)Nc2ccccc21 (stereo not given)	KLK7 zymogen act 14.5 (not shown: proCasp7 act, proCasp3 act, Neddylation inh) | proKLK7 act conf inactive | EDANS interfere inactive
CCOC(=O)c1[nH]c2ccc(OC)cc2c1NC(=O)CCN1CCCC(C)C1 (stereo not given)	KLK7 zymogen act 27 (not shown: Neddylation inh) | proKLK7 act conf inactive | EDANS interfere inactive
COc1cc2c(cc1OC)-c1cc(OCCN3CCOCC3)nc(=O)n1CC2	KLK7 zymogen act 77.1 (not shown: Neddylation inh) | proKLK7 act conf 68.9 | EDANS interfere 63.6
N=c1c(C(=O)NCC2CCCO2)cc2c(=O)n3ccccc3nc2n1C1CCCCC1 (stereo not given)	KLK7 zymogen act 35.0 (not shown: Neddylation inh) | proKLK7 act conf inactive | EDANS interfere inactive
CCOC(=O)c1cn(C2CC2)c2c(F)c(NCCCN(C)C)c(F)cc2c1=O	KLK7 zymogen act 20 (not shown: Neddylation inh) | proKLK7 act conf inactive | EDANS interfere 12
Cc1cc(NCC2CCCO2)n2c(nc3ccccc32)c1C#N (stereo not given)	KLK7 zymogen act 16.1 (not shown: Neddylation inh) | proKLK7 act conf 43.6 | EDANS interfere 34.3
CCOCCCNC(=O)c1cc2c(=O)[nH]c3ccccc3c2s1	none (not shown: Neddylation inh)
CC(C)n1c(CNC(=O)c2ccccc2F)nnc1SCC(=O)c1ccc(F)cc1	none (no result: proCasp7 act, proCasp3 act)
CCC(=O)N(CCC1(c2ccccc2OC)CCOC(C(C)C)C1)Cc1ccco1 (stereo not given)	none
O=c1c2cc(N3CCOCC3)ccc2[nH]c(=S)n1Cc1ccco1	KLK7 zymogen act 28 (not shown: Neddylation inh) | proKLK7 act conf 17 | EDANS interfere 17
NNC(=O)CNC(=O)CNS(=O)(=O)c1ccccc1	none
